Here are results for 15 compounds from ChEMBL document CHEMBL1123904, “Synthesis, structure, and biological activity of certain 2-deoxy-beta-D-ribo-hexopyranosyl nucleosides and nucleotides” (J Med Chem, 1987).

pKi: −log10 of the molar value.

As usually defined, the pKi is −log10 of the Ki, conventionally taken in molar units. A low value points to a high Ki.

The first assay concerns Human alphaherpesvirus 2. In words: In vitro antiviral activity Virus rating (VR) determined by comparing CPE development in drug-treated cells (T) and virus control cells (C) against, Herpes simplex virus-2. In kind it is functional. The method in brief:
(§1)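 Vero (African green monkey kidney) cells in 10% FBS DMEM, seeded 4 × 10^4 cells/well, confluent over 24 h at 37 °C, 5% CO2. Virus (amount giving full monolayer destruction in 72 h; HSV-2 strain 333, measles Edmonston, para 3 C243) adsorbed 30 min. Compound added after adsorption at seven 0.5-log steps, final 5 × 10^-6 to 5 × 10^-3 M. Duplicate infected wells, single uninfected wells for toxicity.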
`Nc1ncnc2c1ncn2C1CC(O)C(O)C(COP(=O)(O)O)O1` (stereo not given) returned a VR of 0.44.
`Nc1ccn(C2CC(O)C(O)C(CO)O2)c(=O)n1` (stereo not given) returned a VR of 0.
`Nc1ncnc2c1ncn2C1CC(O)C(O)C(CO)O1` (stereo not given) showed a VR of 0.
For `O=c1ccn(C2CC(O)C(O)C(COP(=O)(O)O)O2)c(=O)[nH]1` (stereo not given), the VR came out at 0.74.
Regarding `Nc1ncnc2ncn(C3CC(O)C(O)C(CO)O3)c12` (stereo not given), the VR worked out at 0.08.
Still for that read-out and setting: the figure for `Nc1nc(O)c2ncn(C3CC(O)C(O)C(CO)O3)c2n1` (stereo not given) is 1.06; for `O=c1ccn(C2CC(O)C(O)C(CO)O2)c(=O)[nH]1` (stereo not given) it is 0.06.
On the same count and under the same terms, the figure for `OCC1OC(n2cnc3c(O)ncnc32)CC(O)C1O` (stereo not given) is 0.07; for `Nc1nc(N)c2ncn(C3CC(O)C(O)C(CO)O3)c2n1` (stereo not given) it is 0.62.
Turning to `Nc1nc(Cl)nc2c1ncn2C1CC(O)C(O)C(CO)O1` (stereo not given), the VR is 0.34.
`Nc1ncnc2c1ncn2[C@@H]1C=C(CO)[C@@H](O)[C@H]1O` [NEOPLANOCIN A] returned a VR of 1.39.

The next assay has as its system Vaccinia virus. In words: In vitro antiviral activity Virus rating (VR) determined by comparing CPE development in drug-treated cells (T) and virus control cells (C) against, Vaccinia virus. In kind it is functional, Orthopoxvirus vaccinia.
As for `Nc1ncnc2c1ncn2C1CC(O)C(O)C(COP(=O)(O)O)O1` (stereo not given), the VR is given as 0.
Still for that read-out and setting: the value for `Nc1ccn(C2CC(O)C(O)C(CO)O2)c(=O)n1` (stereo not given) was 0; that for `Nc1ncnc2c1ncn2C1CC(O)C(O)C(CO)O1` (stereo not given) was 0.
`O=c1ccn(C2CC(O)C(O)C(COP(=O)(O)O)O2)c(=O)[nH]1` (stereo not given) had a VR of 0.28.
With `Nc1ncnc2ncn(C3CC(O)C(O)C(CO)O3)c12` (stereo not given), the VR came out at 0.22.
As to `Nc1nc(O)c2ncn(C3CC(O)C(O)C(CO)O3)c2n1` (stereo not given), the VR is listed as 0.19.
Same read-out and setting: the value for `O=c1ccn(C2CC(O)C(O)C(CO)O2)c(=O)[nH]1` (stereo not given) was 0.25; that for `OCC1OC(n2cnc3c(O)ncnc32)CC(O)C1O` (stereo not given) was 0.1.
On the same count and under the same terms, the figure for `Nc1nc(N)c2ncn(C3CC(O)C(O)C(CO)O3)c2n1` (stereo not given) is 0.22; for `Nc1ccn(C2CC(O)C(O)C(COP(=O)(O)O)O2)c(=O)n1` (stereo not given) it is 0.25; for `Nc1nc(Cl)nc2c1ncn2C1CC(O)C(O)C(CO)O1` (stereo not given) it is 0.04.
For the compound `Nc1ncnc2c1ncn2[C@@H]1C=C(CO)[C@@H](O)[C@H]1O` [NEOPLANOCIN A], the VR was determined as 1.38.

In a further assay the test system is Measles morbillivirus. In words: In vitro antiviral activity Virus rating (VR) determined by comparing CPE development in drug-treated cells (T) and virus control cells (C) against, measles. In kind it is functional. The essentials: as §1
Compound `Nc1ncnc2c1ncn2C1CC(O)C(O)C(COP(=O)(O)O)O1` (stereo not given) returned a VR of 0.24.
On to `Nc1ccn(C2CC(O)C(O)C(CO)O2)c(=O)n1` (stereo not given), for which the VR is 0.5.
As for `Nc1ncnc2c1ncn2C1CC(O)C(O)C(CO)O1` (stereo not given), the VR is recorded as 0.9.
In turn, `O=c1ccn(C2CC(O)C(O)C(COP(=O)(O)O)O2)c(=O)[nH]1` (stereo not given) registered a VR of 0.44.
Same read-out and setting: the figure for `Nc1ncnc2ncn(C3CC(O)C(O)C(CO)O3)c12` (stereo not given) is 0; for `Nc1nc(O)c2ncn(C3CC(O)C(O)C(CO)O3)c2n1` (stereo not given) it is 0.3.
Take `O=c1ccn(C2CC(O)C(O)C(CO)O2)c(=O)[nH]1` (stereo not given): the VR is on record as 0.
With `OCC1OC(n2cnc3c(O)ncnc32)CC(O)C1O` (stereo not given), the VR turned out to be 0.
On to `Nc1nc(N)c2ncn(C3CC(O)C(O)C(CO)O3)c2n1` (stereo not given), for which the VR stood at 0.54.
On to `Nc1ccn(C2CC(O)C(O)C(COP(=O)(O)O)O2)c(=O)n1` (stereo not given), for which the VR came to 0.06.
Still for that read-out and setting: the value for `Nc1nc(Cl)nc2c1ncn2C1CC(O)C(O)C(CO)O1` (stereo not given) was 0.05; that for `Nc1ncnc2c1ncn2[C@@H]1C=C(CO)[C@@H](O)[C@H]1O` [NEOPLANOCIN A] was 0.75.

A further assay addresses T1, Adenosine deaminase (Bos taurus, UniProt P56658).
T1 sequence (P56658 whole entry): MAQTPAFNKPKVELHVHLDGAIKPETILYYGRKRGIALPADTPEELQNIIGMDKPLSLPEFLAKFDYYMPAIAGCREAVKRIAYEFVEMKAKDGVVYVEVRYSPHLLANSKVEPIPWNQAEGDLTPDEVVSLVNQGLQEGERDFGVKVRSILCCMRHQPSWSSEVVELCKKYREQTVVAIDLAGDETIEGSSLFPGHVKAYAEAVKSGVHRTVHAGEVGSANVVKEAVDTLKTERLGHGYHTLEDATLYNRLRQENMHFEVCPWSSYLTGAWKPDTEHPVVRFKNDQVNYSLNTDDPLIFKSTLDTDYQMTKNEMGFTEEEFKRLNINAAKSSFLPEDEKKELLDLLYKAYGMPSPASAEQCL
In words: Ability to inhibit adenosine deaminase. The method in brief:
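Calf intestine adenosine deaminase; substrate and inhibitor kinetic parameters measured spectrophotometrically.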
With `OC[C@H]1O[C@@H](n2cnc3c(O)ncnc32)C[C@@H]1O` [DEOXYINOSINE], the negative-log Ki (pKi) is 3.82.
In the case of `OC[C@H]1O[C@@H](n2cnc3c(O)ncnc32)[C@H](O)[C@@H]1O` [INOSINE], the pKi was 3.30.

Target in the next assay: not listed separately
In words: Ability of inhibit mammalian uridine phosphorylase.
The compound `Cc1cn(C2CC(O)C(O)C(CO)O2)c(=O)[nH]c1=O` (stereo not given) gave a pKi of 4.92.

In a further assay the test system is Human respirovirus 3. In words: In vitro antiviral activity Virus rating (VR) determined by comparing CPE development in drug-treated cells (T) and virus control cells (C) against, parainfluenza type 3 (para 3). In kind it is functional. The essentials:
as §1
With `Nc1ncnc2c1ncn2C1CC(O)C(O)C(COP(=O)(O)O)O1` (stereo not given), the VR came out at 0.16.
As for `Nc1ccn(C2CC(O)C(O)C(CO)O2)c(=O)n1` (stereo not given), the VR stood at 0.15.
Compound `Nc1ncnc2c1ncn2C1CC(O)C(O)C(CO)O1` (stereo not given) came in with a VR of 0.35.
Same read-out and setting: the figure for `O=c1ccn(C2CC(O)C(O)C(COP(=O)(O)O)O2)c(=O)[nH]1` (stereo not given) is 0.64; for `Nc1ncnc2ncn(C3CC(O)C(O)C(CO)O3)c12` (stereo not given) it is 0.
Regarding `Nc1nc(O)c2ncn(C3CC(O)C(O)C(CO)O3)c2n1` (stereo not given), the VR is given as 0.
`O=c1ccn(C2CC(O)C(O)C(CO)O2)c(=O)[nH]1` (stereo not given) yielded a VR of 0.
Compound `OCC1OC(n2cnc3c(O)ncnc32)CC(O)C1O` (stereo not given) returned a VR of 0.06.
Compound `Nc1nc(N)c2ncn(C3CC(O)C(O)C(CO)O3)c2n1` (stereo not given) returned a VR of 0.25.
`Nc1ccn(C2CC(O)C(O)C(COP(=O)(O)O)O2)c(=O)n1` (stereo not given) showed a VR of 0.28.
With `Nc1nc(Cl)nc2c1ncn2C1CC(O)C(O)C(CO)O1` (stereo not given), the VR is reported as 0.
The compound `Nc1ncnc2c1ncn2[C@@H]1C=C(CO)[C@@H](O)[C@H]1O` [NEOPLANOCIN A] registered a VR of 1.6.
